ChEMBL document CHEMBL1122951, “Synthesis of new polyoxin derivatives and their activity against chitin synthase from Candida albicans” (J Med Chem, 1985)

Tests used:
[1] = molecular target: Chitin synthase 1 (Candida albicans) (UniProt P23316); experiment: Inhibitory activity against chitin synthase from Candida albicans at a concentration 5 uM
Procedure, shortened: (§1)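 Membrane preparation from C. albicans grown in liquid shake culture in Sabouraud broth, pH 6.5, washed in 0.2 M Tris-HCl pH 7.5 and broken with glass beads. Chitin synthase trypsin-activated just before assay. Substrate UDP-GlcNAc 0.5 mM. Percent inhibition at the stated inhibitor concentration, mean of triplicate assays.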

[2] = molecular target: Chitin synthase 1 (Candida albicans) (UniProt P23316); experiment: Inhibitory activity against chitin synthase from Candida albicans at a concentration 25 uM; procedure, shortened: as §1
[3] = molecular target: Chitin synthase 1 (Candida albicans) (UniProt P23316); experiment: Inhibitory activity against chitin synthase from Candida albicans at a concentration 100 uM; procedure, shortened: as §1

Sequence of Chitin synthase 1 (Candida albicans) (P23316 whole entry, looked up): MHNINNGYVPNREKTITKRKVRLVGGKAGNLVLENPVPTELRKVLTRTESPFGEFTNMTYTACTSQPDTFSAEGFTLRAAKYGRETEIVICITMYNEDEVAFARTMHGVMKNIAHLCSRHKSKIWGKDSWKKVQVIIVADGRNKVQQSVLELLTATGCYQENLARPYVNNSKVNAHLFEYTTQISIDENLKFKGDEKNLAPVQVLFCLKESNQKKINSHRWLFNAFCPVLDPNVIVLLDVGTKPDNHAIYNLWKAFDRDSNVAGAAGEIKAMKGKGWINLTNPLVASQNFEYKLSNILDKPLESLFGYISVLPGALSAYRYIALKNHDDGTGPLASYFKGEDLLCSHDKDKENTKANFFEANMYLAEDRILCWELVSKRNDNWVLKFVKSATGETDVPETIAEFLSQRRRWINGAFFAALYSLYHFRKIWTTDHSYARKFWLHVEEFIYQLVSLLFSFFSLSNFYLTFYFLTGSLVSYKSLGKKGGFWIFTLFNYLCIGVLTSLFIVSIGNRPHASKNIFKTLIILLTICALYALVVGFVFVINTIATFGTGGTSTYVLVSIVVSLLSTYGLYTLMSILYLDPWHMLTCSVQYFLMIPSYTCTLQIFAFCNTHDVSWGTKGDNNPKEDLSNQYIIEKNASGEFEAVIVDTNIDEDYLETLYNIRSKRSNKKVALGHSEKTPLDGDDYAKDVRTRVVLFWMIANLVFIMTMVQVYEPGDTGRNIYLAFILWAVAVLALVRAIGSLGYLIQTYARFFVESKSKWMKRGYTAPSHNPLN

| inhibition [1] [%] | inhibition [2] [%] | inhibition [3] [%] | Compound |
| --- | --- | --- | --- |
| 0 | 0 | 0 | C[C@H](N)C(=O)N(C)[C@@H](C(=O)O)[C@H]1O[C@@H](n2ccc(=O)[nH]c2=O)[C@H](O)[C@@H]1O |
| 0 | 20 | 45 | C[C@H](N)C(=O)N[C@@H](C(=O)O)[C@H]1O[C@@H](n2ccc(=O)[nH]c2=O)[C@H](O)[C@@H]1O |
| 0 | 0 | 0 | C[C@@H](N)C(=O)N[C@@H](C(=O)O)[C@H]1O[C@@H](n2ccc(=O)[nH]c2=O)[C@H](O)[C@@H]1O |
| 8 | 26 | 53 | C[C@@H](O)[C@H](N)C(=O)N[C@@H](C(=O)O)[C@H]1O[C@@H](n2ccc(=O)[nH]c2=O)[C@H](O)[C@@H]1O |
| 0 | 37 | 80 | NC(=O)NCCC[C@@H](N)C(=O)N[C@@H](C(=O)O)[C@H]1O[C@@H](n2ccc(=O)[nH]c2=O)[C@H](O)[C@@H]1O |
| 0 | 0 | 2 | C[C@@H](N)CNC(C(=O)O)C1OC(n2ccc(=O)[nH]c2=O)C(O)C1O (some centres undefined) |
| 0 | 0 | 0 | NC(=O)NCCC[C@@H](N)C(=O)N[C@H](C(=O)O)[C@H]1O[C@@H](n2ccc(=O)[nH]c2=O)[C@H](O)[C@@H]1O |
| 79 | 96 | 100 | N[C@@H](C(=O)N[C@@H](C(=O)O)[C@H]1O[C@@H](n2ccc(=O)[nH]c2=O)[C@H](O)[C@@H]1O)[C@H](O)Cc1ccc(O)cc1 |
